Activity calls are given as the source filed them. No cut-off for these calls is given here.
Columns and labels:
[1] = target: T1, Prostaglandin G/H synthase 2 (Homo sapiens) (UniProt P35354); test: Inhibition of LPS-stimulated human whole blood COX-2 assessed as inhibition of PGE2 production at 10 uM by EIA
T1 sequence (whole entry): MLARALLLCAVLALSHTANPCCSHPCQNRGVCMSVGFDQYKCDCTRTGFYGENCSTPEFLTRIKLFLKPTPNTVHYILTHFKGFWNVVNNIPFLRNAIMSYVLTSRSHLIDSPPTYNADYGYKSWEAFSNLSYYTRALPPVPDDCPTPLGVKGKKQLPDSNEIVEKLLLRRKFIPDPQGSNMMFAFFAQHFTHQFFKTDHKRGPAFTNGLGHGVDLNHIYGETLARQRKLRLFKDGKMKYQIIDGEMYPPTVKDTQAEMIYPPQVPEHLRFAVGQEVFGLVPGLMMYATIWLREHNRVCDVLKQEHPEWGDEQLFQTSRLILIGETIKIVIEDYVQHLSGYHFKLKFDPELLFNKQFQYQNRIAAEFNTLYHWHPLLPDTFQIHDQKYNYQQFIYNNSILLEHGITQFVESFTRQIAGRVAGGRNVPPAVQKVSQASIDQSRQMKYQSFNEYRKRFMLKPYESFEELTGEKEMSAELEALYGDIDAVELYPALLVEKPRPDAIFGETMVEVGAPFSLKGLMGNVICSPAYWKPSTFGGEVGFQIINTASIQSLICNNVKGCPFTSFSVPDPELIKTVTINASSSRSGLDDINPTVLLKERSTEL
Procedure, shortened: (§1)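 Human whole blood COX assay, with COX-1 and COX-2 read as prostaglandin biosynthesis. Relative inhibition (%) was taken at fixed test concentrations of 10 and 100 μM. Mean ± SEM, n = 3−6.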

[2] = target: T2, Prostaglandin G/H synthase 1 (Homo sapiens, UniProt P23219); test: Inhibition of human whole blood COX-1 assessed as inhibition of TXB2 production at 10 uM by EIA; procedure, shortened: as §1
[3] = target: T2, Prostaglandin G/H synthase 1; test: Inhibition of human whole blood COX-1 assessed as inhibition of TXB2 production at 100 uM by EIA; procedure, shortened: as §1
[4] = target: T1, Prostaglandin G/H synthase 2 (Homo sapiens); test: Inhibition of LPS-stimulated human whole blood COX-2 assessed as inhibition of PGE2 production at 100 uM by EIA; procedure, shortened: as §1
Rattus norvegicus [5] = test: Antiinflammatory activity against Wistar rat assessed as inhibition of carrageenan induced edema volume at 37.3 uM/kg, po administered 1 hr prior carrageenan-challenge measured after 6 hrs post challenge; type: functional
Procedure, shortened: (§2)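 Oral dose of 37.3 μM/kg. Carrageenan (1%) was injected intradermally into the left hindpaw 1 h later. Edema was measured 3 h and 6 h after challenge, and relative inhibition of the edema volume increase was calculated. Mean ± SEM, n = 3−6.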

Rattus norvegicus [6] = test: Antiinflammatory activity against Wistar rat assessed as inhibition of carrageenan induced edema volume at 37.3 uM/kg, po administered 1 hr prior carrageenan-challenge measured after 3 hrs post challenge; type: functional; procedure, shortened: as §2
Homo sapiens = species: Homo sapiens; test: Selectivity index, ratio of IC50 for human COX1 to IC50 for human COX2
Procedure, shortened: (§3)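 Human whole blood COX-1 and COX-2 assay run over a range of test concentrations. IC50 was fitted to a four-parameter logistic dose−response curve, and the COX-1/COX-2 ratio was computed from the two IC50 values. Mean ± SEM, n = 3−6.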

Rattus norvegicus [7] = test: Toxicity in rat assessed as gastric ulcerogenic activity at 0.37 to 7.45 mM/kg, po measured after 8 hrs; type: organism-based, Stomach; details: in vivo
Procedure, shortened: (§4)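 Rats were given oral doses of 0.37, 0.75, 1.12, 1.86, 3.73 or 7.45 mM/kg. Stomachs were removed 8 h later and scored for hemorrhagic damage. Mean ± SEM, n = 3−6.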

[8] = target: T2, Prostaglandin G/H synthase 1; test: Inhibition of human whole blood COX-1 assessed as inhibition of TXB2 production by EIA; procedure, shortened: as §3
[9] = target: T3, Prostaglandin G/H synthase 2 (Homo sapiens, UniProt P35354); test: Inhibition of LPS-stimulated human whole blood COX-2 assessed as inhibition of PGE2 production by EIA; procedure, shortened: as §3
T3 sequence (P35354 whole entry): T1 sequence (whole entry)

Rattus norvegicus [10] = test: Antiinflammatory activity against Wistar rat assessed as inhibition of carrageenan induced edema volume at 3.73 to 37.3 uM/kg, po administered 1 hr prior carrageenan-challenge measured after 3 to 6 hrs post challenge; type: functional, organism-based
Procedure, shortened: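 Rats dosed orally at 3.73, 11.2 or 37.3 μM/kg. Carrageenan (1%) was injected intradermally into the left hindpaw 1 h after dosing. Footpad edema was measured 3 and 6 h after carrageenan, and relative inhibition of the edema volume increase was calculated. Mean ± SEM, n = 3−6.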

Rattus norvegicus [11] = test: Toxicity in rat assessed as gastric ulcerogenic activity at 7.45 mM/kg, po measured after 8 hrs; type: organism-based, Stomach; details: in vivo, 7450 µM; procedure, shortened: as §4

T2 sequence (P23219 whole entry): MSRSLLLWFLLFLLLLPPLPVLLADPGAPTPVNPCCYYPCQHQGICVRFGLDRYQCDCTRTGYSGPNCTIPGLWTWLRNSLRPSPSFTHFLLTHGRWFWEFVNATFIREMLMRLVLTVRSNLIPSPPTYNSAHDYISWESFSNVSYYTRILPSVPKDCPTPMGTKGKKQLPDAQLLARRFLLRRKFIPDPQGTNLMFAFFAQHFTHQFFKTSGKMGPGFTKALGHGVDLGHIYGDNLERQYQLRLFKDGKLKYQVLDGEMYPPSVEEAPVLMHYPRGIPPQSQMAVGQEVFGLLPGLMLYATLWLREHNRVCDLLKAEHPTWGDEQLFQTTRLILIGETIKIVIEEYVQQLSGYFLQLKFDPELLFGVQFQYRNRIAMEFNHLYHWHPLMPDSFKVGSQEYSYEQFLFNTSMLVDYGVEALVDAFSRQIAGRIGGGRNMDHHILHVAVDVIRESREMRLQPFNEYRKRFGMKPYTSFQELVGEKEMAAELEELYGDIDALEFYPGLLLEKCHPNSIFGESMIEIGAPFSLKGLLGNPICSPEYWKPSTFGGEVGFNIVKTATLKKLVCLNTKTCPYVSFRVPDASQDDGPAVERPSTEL

| SMILES | inhibition [1] | inhibition [2] | inhibition [3] | inhibition [4] | Ratio IC50 (Homo sapiens) | IC50 [8] | IC50 [9] | inhibition (INH) (Rattus norvegicus [5]) | inhibition (INH) (Rattus norvegicus [6]) | Activity (Rattus norvegicus [7]) | inhibition (Rattus norvegicus [10]) | Activity (Rattus norvegicus [11]) |
| --- | --- | --- | --- | --- | --- | --- | --- | --- | --- | --- | --- | --- |
| CC(C(=O)O)c1cc(F)c(CC2CCCC2=O)cc1F (stereo not given) | 15% | 0% | 81% | 84.8% |  |  |  | <0% | <0% |  |  |  |
| CC(C(=O)O)c1ccc(N[C@H]2CCCC[C@@H]2O)cc1F (stereo not given in full) | 28.3% | 0% | 0% | 76.7% |  |  |  | <0% | <0% |  |  |  |
| Cc1ccc(-c2cc(C(F)(F)F)nn2-c2ccc(S(N)(=O)=O)cc2)cc1 |  |  |  |  | 22.7 |  |  |  |  |  |  |  |
| CC(C(=O)O)c1ccc(NC2CCCCC2)cc1F (stereo not given) | 0% | 0% | 0% | 30% |  |  |  | 19.2% | <0% |  |  |  |
| CC(C(=O)O)c1ccc(SC2CCCC2)cc1F (stereo not given) | 15.6% | 4.7% | 87.9% | 80.1% |  |  |  | 9.5% | <0% |  |  |  |
| CC(C(=O)O)c1c(F)cc(CC2CCCC2=O)cc1-c1ccc(O)cc1 (stereo not given) | 15.4% | 0% | 7.2% | 38% |  |  |  | <0% | <0% |  |  |  |
| CC(C(=O)O)c1ccc(CC2CCCC2=O)cc1 (stereo not given) [LOXOPROFEN] | 53.2% | 35% | 87.5% | 97.4% | 2.3 |  |  | 53.1% | 44% | Toxic |  |  |
| CC(C(=O)O)c1c(F)cc(CC2CCCC2=O)cc1Br (stereo not given) | 0% | 13.8% | 49.7% | 0% |  |  |  | <0% | <0% |  |  |  |
| CC(C(=O)O)c1c(F)cc(CC2CCCC2=O)cc1F (stereo not given) | 0% | 11.3% | 79.3% | 70.9% |  |  |  | 17.7% | 21.6% |  |  |  |

Continued, in another order:

| inhibition [1] | inhibition [2] | inhibition [3] | inhibition [4] | Ratio IC50 (Homo sapiens) | IC50 [8] | IC50 [9] | SMILES | inhibition (INH) (Rattus norvegicus [5]) | inhibition (INH) (Rattus norvegicus [6]) | Activity (Rattus norvegicus [7]) | inhibition (Rattus norvegicus [10]) | Activity (Rattus norvegicus [11]) |
| --- | --- | --- | --- | --- | --- | --- | --- | --- | --- | --- | --- | --- |
| 0% | 0% | 47.6% | 64.4% |  |  |  | CC(C(=O)O)c1ccc(S[C@H]2CCC[C@@H]2O)cc1F (stereo not given in full) | <0% | <0% |  |  |  |
| 60.2% | 53.9% | 87.4% | 99.5% | 1.2 | 9.5 µM | 8.3 µM | CC(C(=O)O)c1ccc(Cc2ccsc2)cc1F (stereo not given) | 33.4% | 40.2% | Toxic |  |  |
| 0% | 0% | 13.5% | 0% |  |  |  | CCC(=O)C(C)Cc1ccc(C(C)C(=O)O)c(F)c1 (stereo not given) | <0% | <0% |  |  |  |
| 27.6% | 80.6% | 82.3% | 82.5% | 0.1 | 1.5 µM | 24.1 µM | CC(C(=O)O)c1ccc(OC2CCCC2=O)cc1F (stereo not given) | 25% | 30.3% |  |  |  |
| 64.1% | 26.3% | 79.9% | 96.1% | 5.3 | 21.6 µM | 4.1 µM | CC(C(=O)O)c1ccc(Cc2ccco2)cc1F (stereo not given) | 45.8% | 38.9% | Non-toxic |  |  |
| 0% | 78% | 98.1% | 82.2% |  |  |  | CCC(Cc1ccc(C(C)C(=O)O)c(F)c1)C(C)=O (stereo not given) | 20.2% | 20.9% |  |  |  |
| 58.7% | 30.9% | 57.5% | 90.9% | 7.6 | 30.1 µM | 4 µM | CC(C(=O)O)c1ccc(Cc2ccoc2)cc1F (stereo not given) | 45.2% | 32.7% | Non-toxic |  |  |
| 25.4% | 10.4% | 78.2% | 80.2% |  |  |  | CC(C(=O)O)c1ccc(O[C@H]2CCC[C@@H]2O)cc1F (stereo not given in full) | 13.3% | <0% |  |  |  |
| 55.5% | 0% | 60.7% | 93.1% |  |  |  | CC(C(=O)O)c1ccc(SC2CCCC2=O)cc1F (stereo not given) | 27.2% | 38% |  |  |  |
| 44.2% | 32.7% | 85.7% | 81.8% | 1.7 |  |  | CC(C(=O)O)c1ccc(CC2CCCC2=O)cc1F (stereo not given) | 54.1% | 41.8% | Non-toxic | Active |  |
| 40.7% | 34.7% | 92% | 91.9% | 0.7 | 15.6 µM | 21.3 µM | CC(C(=O)O)c1ccc(NC2CCCC2)cc1F (stereo not given) | 60.1% | 45.5% | Non-toxic | Active | Non-toxic |
| 39.7% | 65% | 81.4% | 96.4% | 0.1 | 3 µM | 26.3 µM | CC(C(=O)O)c1ccc(OC2CCCC2)cc1F (stereo not given) | 51.9% | 40.4% | Non-toxic |  | Non-toxic |
| 45.3% | 54.6% | 83.4% | 77.6% | 0.7 | 9 µM | 14 µM | CC(C(=O)O)c1ccc(N[C@H]2CCC[C@@H]2O)cc1F (stereo not given in full) | 5.7% | 20.6% |  |  |  |
| 45.8% | 27.4% | 76.5% | 89.2% | 1.5 | 19.9 µM | 13 µM | CC(C(=O)O)c1ccc(Cc2cccs2)cc1F (stereo not given) | 28% | 12.5% |  |  |  |

From ChEMBL document CHEMBL2062479, “Synthesis and biological evaluation of derivatives of 2-{2-fluoro-4-[(2-oxocyclopentyl)methyl]phenyl}propanoic acid: nonsteroidal anti-inflammatory drugs with low gastric ulcerogenic activity” (J Med Chem, 2012)
